In ChEMBL document CHEMBL4261563, “Synthesis and in vitro evaluation of substituted 3-cinnamoyl-4-hydroxy-pyran-2-one (CHP) in pursuit of new potential antituberculosis agents” (Medchemcomm, 2018):
In brackets after ≈: the same amount, converted by molar mass.

Legend:
[1] = tested on: Mycolicibacterium smegmatis; assay: Antimycobacterial activity against Mycobacterium smegmatis after 72 hrs by broth microdilution method; assay type: functional
HEK293 = assay: Cytotoxicity against HEK293 cells by MTT assay; assay type: cell-based, Homo sapiens; settings: for IC50: Homo sapiens, HEK293; for Activity: human, hek293
Procedure, shortened: (§1)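 HEK-293 (from NCCS, Pune) treated at 1, 20, 40 and 80 μM, then at 100 μM. Percentage growth inhibition measured by MTT assay. IC50 assigned from whether inhibition reached ≥50% at 100 μM, the highest concentration tested.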

[2] = tested on: Mycobacterium tuberculosis; assay: Antitubercular activity against Mycobacterium tuberculosis H37Rv after 2 weeks by broth microdilution method; assay type: functional; settings: 336 h
Procedure, shortened: (§2)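 Middlebrook 7H9 broth microdilution with 10% ADC, compounds at […] μg ml−1 in duplicate. Each well received mid-log M. tuberculosis H37Rv at ∼1 × 10^5 CFU ml−1, checked by plating 10-fold dilutions on 7H11 agar (37 °C, read at four weeks). Drug-free broth was the negative control. MIC was the lowest concentration (μg ml−1) preventing visible growth after two weeks.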

[3] = Cytotoxicity against human MCF7 cells assessed as growth inhibition at 100 uM by MTT assay relative to control; assay type: cell-based; settings: read-out: GI
Procedure, shortened: (§3)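 HCT-116, MCF-7 and PC-3 cells (from NCI, USA) exposed to double dilutions from 0.0 to 100 μM. Growth inhibition measured by MTT cell viability assay. Results given as mean ± standard deviation of percentage growth inhibition.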

[4] = Cytotoxicity against human PC3 cells assessed as growth inhibition at 100 uM by MTT assay relative to control; assay type: cell-based, PC-3; settings: read-out: GI; procedure, shortened: as §3
Staphylococcus aureus = assay: Antibacterial activity against Staphylococcus aureus ATCC 25923 after 24 hrs by broth microdilution method; assay type: functional; settings: ATCC 25923, 24 h
Procedure, shortened: (§4)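 Strains revived on Mueller Hinton agar, 37 °C for 24 h. MIC by broth microdilution in MH broth, read after 24 h at 37 °C by visual turbidity, highest concentration tested 128 μg ml−1. Levofloxacin as positive control.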

Micrococcus luteus = assay: Antibacterial activity against Micrococcus luteus ATCC 10240 after 24 hrs by broth microdilution method; assay type: functional; settings: ATCC 10240, 24 h; procedure, shortened: as §4
MCF7 = assay: Cytotoxicity against human MCF7 cells assessed as growth inhibition by MTT assay; assay type: cell-based; settings: for Activity: human, mcf7; procedure, shortened: as §3
[5] = Cytotoxicity against human HCT116 cells assessed as growth inhibition at 100 uM by MTT assay relative to control; assay type: cell-based, HCT-116; settings: read-out: GI; procedure, shortened: as §3
Escherichia coli = assay: Antibacterial activity against Escherichia coli ATCC 10536 after 24 hrs by broth microdilution method; assay type: functional; settings: ATCC 10536, 24 h; procedure, shortened: as §4
[6] = tested on: Staphylococcus epidermidis; assay: Antibacterial activity against Staphylococcus epidermidis ATCC 12228 after 24 hrs by broth microdilution method; assay type: functional; settings: ATCC 12228, 24 h; procedure, shortened: as §4
HCT-116 = assay: Cytotoxicity against human HCT116 cells assessed as growth inhibition by MTT assay; assay type: cell-based; settings: for Activity: human, hct-116; procedure, shortened: as §3
[7] = Cytotoxicity against HEK293 cells assessed as growth inhibition at 100 uM by MTT assay relative to control; assay type: cell-based; settings: human, read-out: GI; procedure, shortened: as §1
Klebsiella pneumoniae = assay: Antibacterial activity against Klebsiella pneumoniae ATCC BAA-2146 after 24 hrs by broth microdilution method; assay type: functional; settings: ATCC BAA-2146, 24 h; procedure, shortened: as §4
PC-3 = assay: Cytotoxicity against human PC3 cells assessed as growth inhibition by MTT assay; assay type: cell-based; settings: for Activity: human, pc-3; procedure, shortened: as §3
Bacillus subtilis = assay: Antibacterial activity against Bacillus subtilis ATCC 11774 after 24 hrs by broth microdilution method; assay type: functional; settings: ATCC 11774, 24 h; procedure, shortened: as §4
Enterococcus faecalis = assay: Antibacterial activity against Enterococcus faecalis ATCC 51299 after 24 hrs by broth microdilution method; assay type: functional; settings: ATCC 51299, 24 h; procedure, shortened: as §4
Pseudomonas aeruginosa = assay: Antibacterial activity against Pseudomonas aeruginosa ATCC 10145 after 24 hrs by broth microdilution method; assay type: functional; settings: ATCC 10145, 24 h; procedure, shortened: as §4
[8] = tested on: Mycobacterium tuberculosis; assay: Antitubercular activity against Mycobacterium tuberculosis H37Rv; assay type: functional; procedure, shortened: as §2
[9] = Selectivity ratio of MIC for Mycobacterium smegmatis to MIC for Mycobacterium tuberculosis H37Rv; assay type: functional

Row | SMILES | MIC ([1]; read-out: MIC) [µg/mL] | IC50 (HEK293) [µM] | MIC [2] [µg/mL] | other results
1 | Cc1cccc(/C=C/C(=O)c2c(O)cc(C)oc2=O)c1 | > 128 | 100 | 32 (≈ 118 µM) | –
2 | CCOc1cccc(/C=C/C(=O)c2c(O)cc(C)oc2=O)c1 | > 128 | 80 to 100 | 4 (≈ 13.3 µM) | inhibition at 100 µM [3]: 67 to 70%; inhibition at 100 µM [4]: 67 to 70%; MIC (Staphylococcus aureus): > 128 µg/mL; MIC (Micrococcus luteus): > 128 µg/mL; IC50 (MCF7; Homo sapiens, MCF7): 80 µM; Activity (MCF7): Dose-dependent effect; inhibition at 100 µM [5]: 67 to 70%; MIC (Escherichia coli): > 128 µg/mL; MIC [6]: > 128 µg/mL; IC50 (HCT-116; Homo sapiens, HCT-116): 80 µM; Activity (HCT-116): Dose-dependent effect; inhibition at 100 µM [7]: 67 to 70%; MIC (Klebsiella pneumoniae): 128 µg/mL (≈ 426 µM); IC50 (PC-3; Homo sapiens, PC-3): 80 µM; Activity (PC-3): Dose-dependent effect; Activity (HEK293): Dose-dependent effect; MIC (Bacillus subtilis): > 128 µg/mL; MIC (Enterococcus faecalis): > 128 µg/mL; MIC (Pseudomonas aeruginosa): > 128 µg/mL
3 | Cc1cc(O)c(C(=O)/C=C/c2ccccc2Cl)c(=O)o1 | > 128 | > 100 | 16 (≈ 55 µM) | –
4 | Cc1cc(O)c(C(=O)/C=C/c2ccccc2C(F)(F)F)c(=O)o1 | > 128 | – | 8 (≈ 24.7 µM) | –
5 | CN[C@@H]1[C@H](O[C@H]2[C@H](O[C@H]3[C@H](O)[C@@H](O)[C@H](N=C(N)N)[C@@H](O)[C@@H]3N=C(N)N)O[C@@H](C)[C@]2(O)C=O)O[C@@H](CO)[C@H](O)[C@H]1O [STREPTOMYCIN] | – | – | 1.25 (≈ 2.15 µM) | –
6 | COc1cc(OC)c(OC)cc1/C=C/C(=O)c1c(O)cc(C)oc1=O | > 128 | 100 | 8 (≈ 23.1 µM) | –
7 | CC[C@@H](CO)NCCN[C@@H](CC)CO [ETHAMBUTOL] | – | – | 2.5 (≈ 12.2 µM) | –
8 | Cc1cc(O)c(C(=O)/C=C/c2ccc(O)cc2)c(=O)o1 | > 128 | – | 64 (≈ 235 µM) | –
9 | COc1cccc(/C=C/C(=O)c2c(O)cc(C)oc2=O)c1 | > 128 | – | 8 to 16 (≈ 27.9 to 55.9 µM) | –
10 | CO[C@H]1/C=C/O[C@@]2(C)Oc3c(C)c(O)c4c(O)c(c(/C=N/N5CCN(C)CC5)c(O)c4c3C2=O)NC(=O)/C(C)=C\C=C\[C@H](C)[C@H](O)[C@@H](C)[C@@H](O)[C@@H](C)[C@H](OC(C)=O)[C@@H]1C [RIFAMPIN] | – | – | 0.078 (≈ 0.0948 µM) | MIC [8]: 0.2 µg/mL (≈ 0.243 µM); Selectivity ratio [9]: 500
11 | Cc1cc(O)c(C(=O)/C=C/c2ccccc2O)c(=O)o1 | > 128 | – | 8 to 16 (≈ 29.4 to 58.8 µM) | –
12 | COc1ccccc1/C=C/C(=O)c1c(O)cc(C)oc1=O | > 128 | – | 32 to 64 (≈ 112 to 224 µM) | –
13 | COc1ccc(/C=C/C(=O)c2c(O)cc(C)oc2=O)cc1 | > 128 | 100 | 32 (≈ 112 µM) | –
14 | Cc1ccc(/C=C/C(=O)c2c(O)cc(C)oc2=O)cc1 | > 128 | > 100 | 8 (≈ 29.6 µM) | –
15 | Cc1cc(O)c(C(=O)/C=C/c2cccc(C(F)(F)F)c2)c(=O)o1 | > 128 | > 100 | 256 (≈ 790 µM) | –
16 | Cc1cc(O)c(C(=O)/C=C/c2cccc(Br)c2)c(=O)o1 | > 128 | 100 | 4 to 8 (≈ 11.9 to 23.9 µM) | –
17 | COc1ccc(OC)c(/C=C/C(=O)c2c(O)cc(C)oc2=O)c1 | > 128 | 100 | 4 to 8 (≈ 12.6 to 25.3 µM) | –
18 | Cc1cc(O)c(C(=O)/C=C/c2ccc(Br)cc2)c(=O)o1 | > 128 | 100 | 8 to 16 (≈ 23.9 to 47.7 µM) | –
19 | Cc1cc(O)c(C(=O)/C=C/c2cccc(O)c2)c(=O)o1 | > 128 | > 100 | 8 to 16 (≈ 29.4 to 58.8 µM) | –
20 | COc1cc(/C=C/C(=O)c2c(O)cc(C)oc2=O)ccc1O | > 128 | > 100 | 32 (≈ 106 µM) | –
21 | Cc1cc(O)c(C(=O)/C=C/c2ccc(C(F)(F)F)cc2)c(=O)o1 | > 128 | 100 | 256 (≈ 790 µM) | –
22 | Cc1cc(O)c(C(=O)/C=C/c2ccsc2)c(=O)o1 | > 128 | – | 32 to 64 (≈ 122 to 244 µM) | –
23 | COc1cc(C(F)(F)F)ccc1/C=C/C(=O)c1c(O)cc(C)oc1=O | > 128 | 100 | 256 (≈ 723 µM) | –
24 | COc1cc(/C=C/C(=O)c2c(O)cc(C)oc2=O)cc(OC)c1OC | > 128 | 100 | 8 (≈ 23.1 µM) | –
25 | NNC(=O)c1ccncc1 [ISONIAZID] | – | – | 0.312 (≈ 2.28 µM) | MIC [1]: 25 µg/mL (≈ 182 µM); MIC [8]: 0.02 µg/mL (≈ 0.146 µM); Selectivity ratio [9]: 1000
26 | Cc1cc(O)c(C(=O)/C=C/c2ccco2)c(=O)o1 | > 128 | – | 16 to 32 (≈ 65 to 130 µM) | –
27 | CCOc1ccc(/C=C/C(=O)c2c(O)cc(C)oc2=O)cc1 | > 128 | – | 256 (≈ 852 µM) | –
28 | Cc1cc(O)c(C(=O)/C=C/c2cc(Br)cs2)c(=O)o1 | > 128 | 100 | 4 to 8 (≈ 11.7 to 23.4 µM) | –
29 | Cc1cc(O)c(C(=O)/C=C/c2ccccc2)c(=O)o1 | > 128 | – | 4 (≈ 15.6 µM) | inhibition at 100 µM [3]: 38 to 44%; inhibition at 100 µM [4]: 38 to 44%; MIC (Staphylococcus aureus): > 128 µg/mL; MIC (Micrococcus luteus): > 128 µg/mL; Activity (MCF7): Dose-dependent effect; inhibition at 100 µM [5]: 50%; MIC (Escherichia coli): > 128 µg/mL; MIC [6]: > 128 µg/mL; Activity (HCT-116): Dose-dependent effect; inhibition at 100 µM [7]: 38 to 44%; MIC (Klebsiella pneumoniae): 128 µg/mL (≈ 499 µM); Activity (PC-3): Dose-dependent effect; Activity (HEK293): Dose-dependent effect; MIC (Bacillus subtilis): > 128 µg/mL; MIC (Enterococcus faecalis): > 128 µg/mL; MIC (Pseudomonas aeruginosa): > 128 µg/mL
30 | C[C@H]1COc2c(N3CCN(C)CC3)c(F)cc3c(=O)c(C(=O)O)cn1c23.C[C@H]1COc2c(N3CCN(C)CC3)c(F)cc3c(=O)c(C(=O)O)cn1c23.O [LEVOFLOXACIN] | 2.5 | – | 2.5 | MIC (Staphylococcus aureus): 0.078 to 0.156 µg/mL; MIC (Micrococcus luteus): 0.078 µg/mL; MIC (Escherichia coli): 0.078 µg/mL; MIC [6]: 0.039 to 0.078 µg/mL; MIC (Klebsiella pneumoniae): 0.625 to 1.25 µg/mL; MIC (Bacillus subtilis): 0.39 µg/mL; MIC (Enterococcus faecalis): 0.156 µg/mL; MIC (Pseudomonas aeruginosa): 0.312 to 0.625 µg/mL
